Laboratory results published in ChEMBL document CHEMBL5058577, “EUbOPEN Chemogenomics Library 2 (Multiplex)” (2022).

Tested on: Fibroblast
Test: Multiplex assay against human fibroblast
Type: toxicity, cell-based
Summary of the method: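 Four dyes were applied at seeding to live cells: Hoechst33342, BioTracker Green Microtubule Cytoskeleton Dye, MitoTracker Red and Annexin V Alexa Fluor 680. Imaging after compound addition used a CQ1 microscope at 37°C and 5% CO2. CellPathfinder machine-learning gating then sorted cells into Hoechst high-intensity objects or normal cells, normal cells into healthy, pyknosed or fragmented nuclei, and pyknosed cells into mitotic or apoptotic, with tubulin, mitochondrial-mass and membrane-permeability phenotypes given as per cents of healthy-nucleus cells.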

[1] = 12 h, 1 µM, compound concentration 1 uM, replicate 1
[2] = 12 h, 1 µM, compound concentration 1 uM, replicate 2
[3] = 12 h, 10 µM, compound concentration 10 uM, replicate 1
[4] = 12 h, 10 µM, compound concentration 10 uM, replicate 2
[5] = 24 h, 1 µM, compound concentration 1 uM, replicate 1
[6] = 24 h, 1 µM, compound concentration 1 uM, replicate 2
[7] = 24 h, 10 µM, compound concentration 10 uM, replicate 1
[8] = 24 h, 10 µM, compound concentration 10 uM, replicate 2
[9] = 48 h, 1 µM, compound concentration 1 uM, replicate 1
[10] = 48 h, 1 µM, compound concentration 1 uM, replicate 2
[11] = 48 h, 10 µM, compound concentration 10 uM, replicate 1
[12] = 48 h, 10 µM, compound concentration 10 uM, replicate 2

COc1cc(OC2CCN(C(C)=O)CC2)ccc1C(=O)N1CCC(N2C(=O)OCc3ccccc32)CC1 was tested, and the “Population Apoptotic (%)” value [1] was 41%, the “Population Fragmented Nuclei (%)” value [1] was 12% and the “Population Healthy Nuclei (%)” value [1] was 64%. For the same molecule, the “Population Hoechst High Intensity Objects (%)” value [1] was 5%, the “Population Membrane Permeable-Phenotype (%)” value [1] was 2% and the “Population Mitochondria Different-Phenotype (%)” value [1] was 5%. For the same molecule, the “Population Mitotic Cells (%)” value [1] was 58%, the “Population Normal (%)” value [1] was 94% and the “Population Pyknosed Nuclei (%)” value [1] was 22%. The “Population Tubulin-Different-Phenotype (%)” value [1] was 32%, the “Total Cell Count” value [1] was 157 and the “Population Apoptotic (%)” value [2] was 40%. For the same molecule, the “Population Fragmented Nuclei (%)” value [2] was 29%, the “Population Healthy Nuclei (%)” value [2] was 52% and the “Population Hoechst High Intensity Objects (%)” value [2] was 3%. The “Population Membrane Permeable-Phenotype (%)” value [2] was 0%, the “Population Mitochondria Different-Phenotype (%)” value [2] was 3% and the “Population Mitotic Cells (%)” value [2] was 59%. The “Population Normal (%)” value [2] was 96%, the “Population Pyknosed Nuclei (%)” value [2] was 17% and the “Population Tubulin-Different-Phenotype (%)” value [2] was 34%. The “Total Cell Count” value [2] was 159, the “Population Apoptotic (%)” value [3] was 52% and the “Population Fragmented Nuclei (%)” value [3] was 10%. For the same molecule, the “Population Healthy Nuclei (%)” value [3] was 73%, the “Population Hoechst High Intensity Objects (%)” value [3] was 3% and the “Population Membrane Permeable-Phenotype (%)” value [3] was 0%. For the same molecule, the “Population Mitochondria Different-Phenotype (%)” value [3] was 6%, the “Population Mitotic Cells (%)” value [3] was 48% and the “Population Normal (%)” value [3] was 96%. The “Population Pyknosed Nuclei (%)” value [3] was 16%, the “Population Tubulin-Different-Phenotype (%)” value [3] was 54% and the “Total Cell Count” value [3] was 161. For the same molecule, the “Population Apoptotic (%)” value [4] was 37%, the “Population Fragmented Nuclei (%)” value [4] was 32% and the “Population Healthy Nuclei (%)” value [4] was 40%. For the same molecule, the “Population Hoechst High Intensity Objects (%)” value [4] was 6%, the “Population Membrane Permeable-Phenotype (%)” value [4] was 2% and the “Population Mitochondria Different-Phenotype (%)” value [4] was 10%. The “Population Mitotic Cells (%)” value [4] was 62%, the “Population Normal (%)” value [4] was 93% and the “Population Pyknosed Nuclei (%)” value [4] was 28%. For the same molecule, the “Population Tubulin-Different-Phenotype (%)” value [4] was 56%, the “Total Cell Count” value [4] was 134 and the “Population Apoptotic (%)” value [5] was 63%. For the same molecule, the “Population Fragmented Nuclei (%)” value [5] was 19%, the “Population Healthy Nuclei (%)” value [5] was 63% and the “Population Hoechst High Intensity Objects (%)” value [5] was 1%. The “Population Membrane Permeable-Phenotype (%)” value [5] was 0%, the “Population Mitochondria Different-Phenotype (%)” value [5] was 4% and the “Population Mitotic Cells (%)” value [5] was 36%. For the same molecule, the “Population Normal (%)” value [5] was 98%, the “Population Pyknosed Nuclei (%)” value [5] was 17% and the “Population Tubulin-Different-Phenotype (%)” value [5] was 32%. For the same molecule, the “Total Cell Count” value [5] was 170, the “Population Apoptotic (%)” value [6] was 48% and the “Population Fragmented Nuclei (%)” value [6] was 28%. The “Population Healthy Nuclei (%)” value [6] was 51%, the “Population Membrane Permeable-Phenotype (%)” value [6] was 5% and the “Population Mitochondria Different-Phenotype (%)” value [6] was 3%. For the same molecule, the “Population Mitotic Cells (%)” value [6] was 51%, the “Population Pyknosed Nuclei (%)” value [6] was 19% and the “Population Tubulin-Different-Phenotype (%)” value [6] was 31%. For the same molecule, the “Total Cell Count” value [6] was 155, the “Population Apoptotic (%)” value [7] was 36% and the “Population Fragmented Nuclei (%)” value [7] was 13%. For the same molecule, the “Population Healthy Nuclei (%)” value [7] was 74%, the “Population Hoechst High Intensity Objects (%)” value [7] was 7% and the “Population Membrane Permeable-Phenotype (%)” value [7] was 1%. For the same molecule, the “Population Mitochondria Different-Phenotype (%)” value [7] was 7%, the “Population Mitotic Cells (%)” value [7] was 63% and the “Population Normal (%)” value [7] was 92%. The “Population Pyknosed Nuclei (%)” value [7] was 11%, the “Population Tubulin-Different-Phenotype (%)” value [7] was 39% and the “Total Cell Count” value [7] was 172. For the same molecule, the “Population Apoptotic (%)” value [8] was 43%, the “Population Fragmented Nuclei (%)” value [8] was 34% and the “Population Healthy Nuclei (%)” value [8] was 48%. The “Population Membrane Permeable-Phenotype (%)” value [8] was 3%, the “Population Mitochondria Different-Phenotype (%)” value [8] was 10% and the “Population Mitotic Cells (%)” value [8] was 56%. The “Population Pyknosed Nuclei (%)” value [8] was 17%, the “Population Tubulin-Different-Phenotype (%)” value [8] was 70% and the “Total Cell Count” value [8] was 145. For the same molecule, the “Population Apoptotic (%)” value [9] was 40%, the “Population Fragmented Nuclei (%)” value [9] was 14% and the “Population Healthy Nuclei (%)” value [9] was 70%. For the same molecule, the “Population Hoechst High Intensity Objects (%)” value [9] was 7%, the “Population Membrane Permeable-Phenotype (%)” value [9] was 0% and the “Population Mitochondria Different-Phenotype (%)” value [9] was 5%. The “Population Mitotic Cells (%)” value [9] was 59%, the “Population Normal (%)” value [9] was 92% and the “Population Pyknosed Nuclei (%)” value [9] was 14%. For the same molecule, the “Population Tubulin-Different-Phenotype (%)” value [9] was 35%, the “Total Cell Count” value [9] was 160 and the “Population Apoptotic (%)” value [10] was 58%. For the same molecule, the “Population Fragmented Nuclei (%)” value [10] was 32%, the “Population Healthy Nuclei (%)” value [10] was 52% and the “Population Hoechst High Intensity Objects (%)” value [10] was 3%. The “Population Membrane Permeable-Phenotype (%)” value [10] was 4%, the “Population Mitochondria Different-Phenotype (%)” value [10] was 4% and the “Population Mitotic Cells (%)” value [10] was 41%. The “Population Normal (%)” value [10] was 96%, the “Population Pyknosed Nuclei (%)” value [10] was 15% and the “Population Tubulin-Different-Phenotype (%)” value [10] was 43%. The “Total Cell Count” value [10] was 163, the “Population Apoptotic (%)” value [11] was 57% and the “Population Fragmented Nuclei (%)” value [11] was 10%. For the same molecule, the “Population Healthy Nuclei (%)” value [11] was 79%, the “Population Hoechst High Intensity Objects (%)” value [11] was 5% and the “Population Membrane Permeable-Phenotype (%)” value [11] was 0%. The “Population Mitochondria Different-Phenotype (%)” value [11] was 13%, the “Population Mitotic Cells (%)” value [11] was 42% and the “Population Normal (%)” value [11] was 94%. For the same molecule, the “Population Pyknosed Nuclei (%)” value [11] was 9%, the “Population Tubulin-Different-Phenotype (%)” value [11] was 51% and the “Total Cell Count” value [11] was 155. For the same molecule, the “Population Apoptotic (%)” value [12] was 56%, the “Population Fragmented Nuclei (%)” value [12] was 36% and the “Population Healthy Nuclei (%)” value [12] was 51%. The “Population Hoechst High Intensity Objects (%)” value [12] was 3%, the “Population Membrane Permeable-Phenotype (%)” value [12] was 3% and the “Population Mitochondria Different-Phenotype (%)” value [12] was 10%. The “Population Mitotic Cells (%)” value [12] was 43%, the “Population Normal (%)” value [12] was 96% and the “Population Pyknosed Nuclei (%)” value [12] was 12%. The “Population Tubulin-Different-Phenotype (%)” value [12] was 69% and the “Total Cell Count” value [12] was 134.
